Published values of several laboratories.
AXL: Tyrosine-protein kinase receptor UFO (AXL, Homo sapiens, UniProt P30530)

| SMILES | target | effect on | action | method | concentration | quantity | result |
| --- | --- | --- | --- | --- | --- | --- | --- |
| Cn1cc(-c2cc(F)cc(N3CCn4c(cc5c4CCCC5)C3=O)c2CO)cc(Nc2ccc(N3CCN(C4COC4)CC3)cn2)c1=O | AXL | enzyme activity | inhibitor | – | 0.1 µM | inhibition | 12% |
| Cn1cncc1[C@](O)(COc1ccc(C#N)cc1-c1ccc(OC(F)(F)F)cc1)c1ccc(C#N)cc1 | AXL | cell-free assay | – | competition with immobilised ligand | 1 µM | remaining binding | 100% |
| Nc1ncc(-c2nc(N3CCOCC3)nc(N3CCOCC3)n2)c(C(F)F)n1 | AXL | binding | – | competition with immobilised ligand | 10 µM | remaining binding | 91% |
| N#CC1(c2ccccn2)CCN(Cc2cc(C(=O)O)c(=O)n3ccccc23)CC1 | AXL | cell-free assay | – | competition with immobilised ligand | 1 µM | remaining binding | 91% |
| C#Cc1n[nH]c2c(-c3cn(C(C)c4ccccn4)c(=O)[nH]c3=O)cc(F)cc12 (centres unmarked) | Tyrosine-protein kinase receptor UFO (AXL, Homo sapiens, UniProt P30530, R499C) | enzyme activity | inhibitor | – | 1 µM | inhibition | 67.6% |
| O=c1[nH]c2ccccc2n1C1CCN(Cc2ccc(-c3[nH]c4cc5ncnc5cc4nc3-c3ccccc3)cc2)CC1 | AXL | cell-free assay | – | – | 0.5 µM | remaining signal | 105% |
| COc1ncccc1-c1cnn2ccc(N3CCN(C(=O)OC(C)C)CC3)nc12 | AXL | binding | – | competition with immobilised ligand | 1 µM | remaining binding | 100% |
| Cn1cc(-c2cccc(N3CCc4c(sc5c4CC(C)(C)C5)C3=O)c2CO)cc(Nc2ccncn2)c1=O | AXL | enzyme activity | inhibitor | – | 1 µM | inhibition | 3% |
| Cc1nn(C)cc1-c1nc2c(N3CCN(Cc4ccc(Cl)cc4)CC3)c(Cl)cnc2[nH]1 | AXL | binding | – | competition with immobilised ligand | 1 µM | remaining binding | 2.2% |
| COc1cc(Nc2ncc(F)c(Nc3ccc4c(n3)NC(=O)C(C)(C)O4)n2)cc(OC)c1OC | AXL | binding | – | competition with immobilised ligand | 10 µM | inhibition | 100% |
| CC(C)(C)c1cc(C=C(C#N)C#N)cc(Br)c1O | AXL | enzyme activity | inhibitor | – | 0.5 µM | remaining activity | 103% |
